UCH37 DUB inh – human UCH37 deubiquitinating enzyme inhibition. Q9Y5K5. purified proteasome/UCH37, Ub-AMC cleavage fluorescence. inhibition, % (concentration not given with the values). 330,000 tested, 0.33% active. AID 588478;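 active = mean inhibition over replicate wells above about 20%, limit read from the data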;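 note: 0% = compound-free wells with enzyme and 100% = wells lacking proteasome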
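Signal – fluorescence, ex 355 nm, em 460 nm · System – Proteasome-bound UCH37 · Input – 0.15 nM proteasome as dispensed · Timing – 30 min preincubation with enzyme, 25 min cleavage at room temperature · Read-out basis – percent inhibition of cleavage signal versus uninhibited and no-proteasome wells · Medium – Tris-HCl pH 7.4 with ATP-MgCl2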
ALR H2O2 inh – blocks human ALR sulfhydryl oxidase activity. 290,000 tested, 3.8% active. AID 485317. purified ALR, DTT oxidation, H2O2 HRP-luminol luminescence. inhibition, % (test concentration not listed). P55789;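 active = mean replicate inhibition above about 79%, with every replicate also reaching it, limit read from the data; inconclusive = only one of the two criteria met; inactive = mean below limit and not every replicate reaching it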
Target sequence (P55789 whole entry, looked up): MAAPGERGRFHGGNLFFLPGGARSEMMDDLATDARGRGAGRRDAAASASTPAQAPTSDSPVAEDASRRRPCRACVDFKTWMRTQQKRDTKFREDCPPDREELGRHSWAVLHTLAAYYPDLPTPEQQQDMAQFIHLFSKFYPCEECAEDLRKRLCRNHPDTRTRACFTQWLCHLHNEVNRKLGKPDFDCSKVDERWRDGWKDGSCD
Calb FLC – affects C. albicans growth with fluconazole; C. albicans CaCi-2 + fluconazole, Alamar Blue growth, 48 h; growth inhibition, % (concentration not given with the values); 300,000 tested, 0.57% active;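 active = growth inhibition above about 58% in most replicates, limit read from the data, passing the limit was not always enough; inconclusive = exactly half the replicates above a set limit; inactive = most replicates below a set limit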;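 note: all wells also contain fluconazole at 8 µg/ml as a sub-toxic cotreatment; 0% = median of DMSO wells and 100% = median of geldanamycin control wells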
NALP1 yeast inh – NALP1 inhibition. S. cerevisiae NALP1/ASC/caspase-1 growth, X-gal OD620, 72 h. inhibition, % at 10 µM. 280,000 tested, 0.61% active. AID 2071; in the data active = inhibition mostly above about 24%, no sharp cut-off; inactive = mostly below about 32%
ATG4B inh – inhibitors of human ATG4B cysteine protease; ATG4B cleavage of LC3-PLA2, NBD-HPC fluorescence, 1 h; 340,000 tested, 0.51% active; inhibition, % at 8.33 µM; Q9Y4P1; AID 504462; in the data active = inhibition above about 40%
NALP3 yeast inh – NALP3 inhibition in yeast; AID 2825; Yeast reconstituted NLRP3/ASC/caspase-1, beta-gal luminescence, 24 h; inhibition, % at 10 µM; 330,000 tested, 0.39% active;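 active = inhibition of 50% or more; inactive = inhibition below 50%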;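 note: plate controls were induced DMSO wells for no effect and uninduced yeast grown without galactose for full effect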
* marks the source's active call; other numbers are inactive results. In the library only some 4.8% were active in any assay of this set; here they are far more common.

Screening COc1ccc(CN2CC(=O)N(c3ccc(C)cc3)C2=S)cc1OC returned UCH37 DUB inh -1, ALR H2O2 inh -41, Calb FLC 26, NALP1 yeast inh 25, ATG4B inh 10 and NALP3 yeast inh 4.
Screening CCC(C)c1ccc(O)c(NC(=O)c2cccnc2)c1 (configuration not stated) returned UCH37 DUB inh 2, ALR H2O2 inh 95*, Calb FLC 16, NALP1 yeast inh 33, ATG4B inh 3 and NALP3 yeast inh -3.
For COc1cc(C(=O)NN=Cc2sccc2C)cc(OC)c1OC the results were UCH37 DUB inh 10.
CCCCCCC1CC(C)(C(C)=NNC(N)=O)OC1=O (configuration not stated) was read as UCH37 DUB inh 1.
Screening CN(C)S(=O)(=O)c1cccc(NC(=S)NN=Cc2ccco2)c1 returned UCH37 DUB inh 9.
`Cc1c(C(Cc2ccccc2)=NO)c2ccccc2n1C` gave UCH37 DUB inh 0.
`Cc1ccc(C=NN2CCN(Cc3cccc4ccccc34)CC2)s1` gave UCH37 DUB inh 3.
For COc1ccc(N=C2C(=O)Nc3ccccc32)cc1 the results were UCH37 DUB inh 2, ALR H2O2 inh 86*, Calb FLC -32, NALP1 yeast inh 13, ATG4B inh -2 and NALP3 yeast inh 23.
`NC1=NC(=O)/C(=C/c2ccc(OCC(=O)O)cc2)S1` gave UCH37 DUB inh 10, ALR H2O2 inh -19, Calb FLC 12, NALP1 yeast inh 14, ATG4B inh -7 and NALP3 yeast inh 12.
For O=C(CSc1ccc2nnc(CCNC(=O)c3ccccc3)n2n1)Nc1ccccc1F the results were UCH37 DUB inh 1, ALR H2O2 inh -34, Calb FLC 5, NALP1 yeast inh -1, ATG4B inh 5 and NALP3 yeast inh 10.
Screening CCN1CCN(c2c(Cl)cccc2NC(=O)c2ccc([N+](=O)[O-])o2)CC1 returned Calb FLC 16, NALP1 yeast inh 31* and NALP3 yeast inh 36.
O=C(NN=Cc1ccccc1Br)c1ccc(CSc2cccc3cccnc23)cc1 was read as UCH37 DUB inh -34.
Screening Brc1ccc(-c2ncc3ccccn23)cc1 returned UCH37 DUB inh -26, ALR H2O2 inh 89*, Calb FLC -2, ATG4B inh -3 and NALP3 yeast inh 8.
Screening COc1ccc([N+](=O)[O-])cc1C=NNC(=O)Cc1ccccc1 returned UCH37 DUB inh 5.
c1nc(CCO[C@H]2CCCCO2)cc2cc3c(cc12)OCO3 was read as UCH37 DUB inh 1, ALR H2O2 inh 2, ATG4B inh -9 and NALP3 yeast inh 31.
`Cc1ccc2oc(=O)c(/C=C(\O)c3ccccc3)nc2c1` gave UCH37 DUB inh 7, ALR H2O2 inh 98*, Calb FLC -15, NALP1 yeast inh 4, ATG4B inh -7 and NALP3 yeast inh 13.
Cc1cc(Br)ccc1OCC(=O)NNC(=O)Cc1ccccc1 was read as UCH37 DUB inh 5, ALR H2O2 inh 1, Calb FLC -1, NALP1 yeast inh 16, ATG4B inh 4 and NALP3 yeast inh 26.
CCOc1cc(/C=C2\NC(=S)N(c3c(C)n(C)n(-c4ccccc4)c3=O)C2=O)ccc1O was read as UCH37 DUB inh 13, ALR H2O2 inh 99*, Calb FLC 13, NALP1 yeast inh 8, ATG4B inh -12 and NALP3 yeast inh 23.
For O=C(Nc1ccc(S(=O)(=O)Nc2ncccn2)cc1)c1cccnc1 the results were UCH37 DUB inh 3, ALR H2O2 inh -4, Calb FLC 6, NALP1 yeast inh 28, ATG4B inh -3 and NALP3 yeast inh 21.
O=C(c1ccccn1)N(Cc1cc2ccccc2[nH]c1=O)C1CCCCC1 was read as UCH37 DUB inh 0, ALR H2O2 inh 2, Calb FLC -8, NALP1 yeast inh 5, ATG4B inh 8 and NALP3 yeast inh -3.
`CCOC(=O)N1CCC(NC(=O)CS(=O)Cc2nc(-c3ccc(C)cc3)oc2C)CC1` (configuration not stated) gave UCH37 DUB inh 4, ALR H2O2 inh 99*, Calb FLC 5, NALP1 yeast inh 11, ATG4B inh -5 and NALP3 yeast inh -1.
Cc1cc(C)n(Cc2cccc(C(=O)NN=Cc3cccnc3)c2)n1 was read as UCH37 DUB inh 6.
O=C(O)c1cccc(NC(=O)c2ccccc2)c1 was read as UCH37 DUB inh 1 and ATG4B inh -6.
Cc1cccc(-c2nc(CS(=O)CC(=O)N3CCCCC3)c(C)o2)c1 (configuration not stated) was read as UCH37 DUB inh 4, ALR H2O2 inh 100*, Calb FLC 2, NALP1 yeast inh -11, ATG4B inh 8 and NALP3 yeast inh -5.
`CCc1nccn1CCC(=O)N1CCCC(Nc2ccc(F)cc2)C1` (configuration not stated) gave UCH37 DUB inh 2, ALR H2O2 inh 99*, Calb FLC -5, NALP1 yeast inh 12, ATG4B inh 14 and NALP3 yeast inh 7.
